Test results from ChEMBL document CHEMBL1132771, “Analogues of SB-203207 as inhibitors of tRNA synthetases” (Bioorg Med Chem Lett, 2000).
In brackets after ≈: the same amount, converted by molar mass. Activity calls are given as the source filed them. The calls are words filed in the database; no cut-off is given here.

Assays:
[1] = biological target: T1, Isoleucyl-tRNA synthetase (Rattus norvegicus, UniProt O35880); test: Compound was evaluated for its inhibitory activity against Isoleucyl-tRNA synthetase from rat liver
T1 sequence (O35880 whole entry): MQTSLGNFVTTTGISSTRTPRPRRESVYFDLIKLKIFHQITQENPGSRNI

Isoleucine--tRNA ligase = biological target: T2, Isoleucine--tRNA ligase (Staphylococcus aureus, UniProt P41972); test: Compound was evaluated for its inhibitory activity against Isoleucyl-tRNA synthetase from staphylococcus aureus WCUH29
T2 sequence (P41972 whole entry): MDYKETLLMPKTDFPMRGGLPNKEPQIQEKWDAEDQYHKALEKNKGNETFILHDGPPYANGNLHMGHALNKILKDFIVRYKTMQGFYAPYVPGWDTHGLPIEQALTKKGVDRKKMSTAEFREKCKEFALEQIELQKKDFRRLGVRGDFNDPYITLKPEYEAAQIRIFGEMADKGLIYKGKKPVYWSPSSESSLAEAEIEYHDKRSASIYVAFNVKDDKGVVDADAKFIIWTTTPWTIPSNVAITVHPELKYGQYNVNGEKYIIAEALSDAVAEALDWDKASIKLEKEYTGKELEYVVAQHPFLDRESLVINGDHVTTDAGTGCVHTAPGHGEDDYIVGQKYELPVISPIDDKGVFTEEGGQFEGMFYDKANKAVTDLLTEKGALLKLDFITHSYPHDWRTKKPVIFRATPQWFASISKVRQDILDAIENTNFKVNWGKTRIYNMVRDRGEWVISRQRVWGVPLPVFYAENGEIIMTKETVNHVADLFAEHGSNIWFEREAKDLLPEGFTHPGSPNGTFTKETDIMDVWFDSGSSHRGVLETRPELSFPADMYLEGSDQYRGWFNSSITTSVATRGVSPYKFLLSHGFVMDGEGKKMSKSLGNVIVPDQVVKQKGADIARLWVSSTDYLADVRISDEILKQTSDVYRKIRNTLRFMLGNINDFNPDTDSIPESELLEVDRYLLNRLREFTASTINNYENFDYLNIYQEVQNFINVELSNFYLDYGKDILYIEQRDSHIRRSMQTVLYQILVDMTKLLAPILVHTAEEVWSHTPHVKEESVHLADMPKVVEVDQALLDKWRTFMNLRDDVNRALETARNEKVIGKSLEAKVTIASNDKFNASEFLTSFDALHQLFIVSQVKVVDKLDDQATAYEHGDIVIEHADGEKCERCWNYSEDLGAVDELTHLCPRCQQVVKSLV

Staphylococcus aureus [2] = test: Compound (100 uM) was evaluated for its inhibitory activity against VRS (valyl tRNA synthetase) from staphylococcus aureus WCUH29
[3] = tested on: Leucine--tRNA ligase (Staphylococcus aureus); test: Compound (10 uM) was evaluated for its inhibitory activity against Leucyl-tRNA synthetase from staphylococcus aureus WCUH29; no inhibition
Staphylococcus aureus [4] = test: Compound (10 uM) was evaluated for its inhibitory activity against VRS (valyl tRNA synthetase) from staphylococcus aureus WCUH29; no inhibition
[5] = tested on: Leucine--tRNA ligase (Staphylococcus aureus); test: Compound (100 uM) was evaluated for its inhibitory activity against Leucyl-tRNA synthetase from staphylococcus aureus WCUH29; no inhibition
[6] = biological target: T3, Isoleucine--tRNA ligase (Staphylococcus aureus) (UniProt P41972); test: Compound (100 uM) was evaluated for its inhibitory activity against Isoleucyl-tRNA synthetase from staphylococcus aureus WCUH29
T3 sequence (whole entry): T2 sequence (P41972 whole entry)

Staphylococcus aureus [7] = test: Compound (100 uM) was evaluated for its inhibitory activity against VRS (valyl tRNA synthetase) from staphylococcus aureus WCUH29; no inhibition
[8] = biological target: T4, Isoleucyl-tRNA synthetase (Rattus norvegicus) (UniProt O35880); test: Compound (100 uM) was evaluated for its inhibitory activity against Isoleucyl-tRNA synthetase from rat liver
T4 sequence (whole entry): T1 sequence (O35880 whole entry)

Streptococcus pneumoniae [9] = test: Compound was evaluated for the antibacterial activity against Streptococcus pneumoniae 1629; format: functional
Procedure, shortened: (§1)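 Broth microdilution MIC. Compounds in DMSO, diluted 1:10 in water to a 256 µg mL-1 stock, then serially diluted in supplemented cation-adjusted Mueller Hinton broth. Each well received an equal volume of isolate suspension (~1 × 10^6 cfu mL-1). Final concentrations were 0.06–64 µg mL-1. Plates were incubated at 35 °C in ambient air for 18–24 h, and the MIC was read with a mirror reader.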

Haemophilus influenzae [10] = test: Compound was evaluated for the antibacterial activity against Haemophilus influenzae Q1; format: functional; procedure, shortened: as §1
Enterococcus faecalis [11] = test: Compound was evaluated for the antibacterial activity against Enterococcus faecalis 7; format: functional; procedure, shortened: as §1
Staphylococcus aureus [12] = test: Compound was evaluated for the antibacterial activity against Staphylococcus aureus oxford; format: functional; procedure, shortened: as §1
Streptococcus pneumoniae [13] = test: Compound was evaluated for the antibacterial activity against Streptococcus pneumoniae N1387; format: functional; procedure, shortened: as §1
Haemophilus influenzae [14] = test: Compound was evaluated for the antibacterial activity against Haemophilus influenzae NEMC1; format: functional; procedure, shortened: as §1
[15] = Compound was evaluated for its inhibitory activity against VRS (valyl tRNA synthetase) from staphylococcus aureus WCUH29
Escherichia coli [16] = test: Compound was evaluated for the antibacterial activity against Escherichia coli 763 AcrABEFD; format: functional; procedure, shortened: as §1
Staphylococcus aureus [17] = test: Compound was evaluated for the antibacterial activity against Staphylococcus aureus WCUH 29; format: functional; procedure, shortened: as §1
Escherichia coli [18] = test: Compound was evaluated for the antibacterial activity against Escherichia coli 120 AcrAB-; format: functional; procedure, shortened: as §1
Moraxella catarrhalis = test: Compound was evaluated for the antibacterial activity against Moraxella catarrhalis 1502; format: functional; procedure, shortened: as §1
Enterococcus faecalis [19] = test: Compound was evaluated for the antibacterial activity against Enterococcus faecalis 1; format: functional; procedure, shortened: as §1
Streptococcus pneumoniae [20] = test: Compound was evaluated for the antibacterial activity against Streptococcus pneumoniae ERY2; format: functional; procedure, shortened: as §1
[21] = tested on: Leucine--tRNA ligase (Staphylococcus aureus); test: Compound (100 uM) was evaluated for its inhibitory activity against Leucyl-tRNA synthetase from staphylococcus aureus WCUH29

CC[C@H](C)[C@H](N)C(=O)NS(=O)(=O)CC(=O)N[C@]1(C(=O)OC)[C@@H]2CN(C)C=C(C(N)=O)[C@@H]2C[C@@H]1O
IC50 [1]: 17 nM
IC50 (Isoleucine--tRNA ligase): 60 nM
inhibition (Staphylococcus aureus [2]): 40%

CC[C@H](C)[C@H](N)C(=O)NS(=O)(=O)CC(=O)N[C@]1(C(=O)OCc2ccccc2)[C@@H]2CN(C)C=C(C(N)=O)[C@@H]2C[C@@H]1O
IC50 [1]: 25 nM
inhibition [3]: inactive
IC50 (Isoleucine--tRNA ligase): 120 nM
inhibition (Staphylococcus aureus [4]): inactive

CC[C@H](C)CC(=O)NS(=O)(=O)CC(=O)N[C@@]1(C(=O)OCc2ccccc2)[C@@H](OC(=O)C[C@@H](C)CC)C[C@H]2C(C(N)=O)=CN(C)C[C@H]21
inhibition [5]: inactive
inhibition [6]: 19%
inhibition (Staphylococcus aureus [7]): 6%
inhibition [8]: 20%

CC[C@H](C)[C@H](N)C(=O)NS(=O)(=O)CC(=O)N[C@]1(C(=O)O)[C@@H]2CN(C)C=C(C(N)=O)[C@@H]2C[C@@H]1O
MIC (Streptococcus pneumoniae [9]): > 64 µg/mL
MIC (Haemophilus influenzae [10]): 64 µg/mL (≈ 131 µM)
MIC (Enterococcus faecalis [11]): > 64 µg/mL
MIC (Staphylococcus aureus [12]): > 64 µg/mL
MIC (Streptococcus pneumoniae [13]): > 64 µg/mL
IC50 [1]: 4.2 nM
MIC (Haemophilus influenzae [14]): 64 µg/mL (≈ 131 µM)
IC50 [15]: 126 nM
IC50 (Isoleucine--tRNA ligase): 14 nM
MIC (Escherichia coli [16]): > 64 µg/mL
MIC (Staphylococcus aureus [17]): > 64 µg/mL
MIC (Escherichia coli [18]): > 64 µg/mL
MIC (Moraxella catarrhalis): > 64 µg/mL
MIC (Enterococcus faecalis [19]): > 64 µg/mL
MIC (Streptococcus pneumoniae [20]): 64 µg/mL (≈ 131 µM)

CC(C)C[C@H](N)C(=O)NS(=O)(=O)CC(=O)N[C@]1(C(=O)O)[C@@H]2CN(C)C=C(C(N)=O)[C@@H]2C[C@@H]1O
MIC (Streptococcus pneumoniae [9]): 32 µg/mL (≈ 65.4 µM)
MIC (Haemophilus influenzae [10]): 64 µg/mL (≈ 131 µM)
MIC (Enterococcus faecalis [11]): > 64 µg/mL
MIC (Staphylococcus aureus [12]): > 64 µg/mL
MIC (Streptococcus pneumoniae [13]): 64 µg/mL (≈ 131 µM)
IC50 [1]: 68 nM
MIC (Haemophilus influenzae [14]): 64 µg/mL (≈ 131 µM)
IC50 [15]: 290 nM
IC50 (Isoleucine--tRNA ligase): 910 nM
MIC (Escherichia coli [16]): > 64 µg/mL
MIC (Staphylococcus aureus [17]): > 64 µg/mL
MIC (Escherichia coli [18]): > 64 µg/mL
MIC (Moraxella catarrhalis): > 64 µg/mL
MIC (Enterococcus faecalis [19]): > 64 µg/mL
MIC (Streptococcus pneumoniae [20]): 16 µg/mL (≈ 32.7 µM)

CC[C@H](C)[C@H](NC(=O)OCc1ccccc1)C(=O)NS(=O)(=O)CC(=O)N[C@@]1(C(=O)OC)[C@@H](OC(=O)[C@@H](NC(=O)OCc2ccccc2)[C@@H](C)CC)C[C@H]2C(C(N)=O)=CN(C)C[C@H]21
inhibition [5]: inactive
IC50 [1]: 500 nM
inhibition [6]: 46%
inhibition (Staphylococcus aureus [7]): inactive

CC[C@H](C)CC(=O)NS(=O)(=O)CC(=O)N[C@@]1(C(=O)OC)[C@@H](OC(=O)C[C@@H](C)CC)C[C@H]2C(C(N)=O)=CN(C)C[C@H]21
inhibition [5]: inactive
inhibition [6]: 18%
inhibition (Staphylococcus aureus [7]): inactive
inhibition [8]: 9%

CC(C)[C@H](N)C(=O)NS(=O)(=O)CC(=O)N[C@]1(C(=O)O)[C@@H]2CN(C)C=C(C(N)=O)[C@@H]2C[C@@H]1O
IC50 [1]: 2.9 nM
IC50 [15]: 30 nM
IC50 (Isoleucine--tRNA ligase): 37 nM

CC[C@H](C)CC(=O)NS(=O)(=O)CC(=O)N[C@@]1(C(=O)O)[C@@H](OC(=O)C[C@@H](C)CC)C[C@H]2C(C(N)=O)=CN(C)C[C@H]21
IC50 [1]: 6100 nM
IC50 (Isoleucine--tRNA ligase): 14600 nM
inhibition (Staphylococcus aureus [2]): 65%

CC[C@H](C)CC(=O)NS(=O)(=O)CC(=O)N[C@]1(C(=O)O)[C@@H]2CN(C)C=C(C(N)=O)[C@@H]2C[C@@H]1O
IC50 [1]: 22300 nM
IC50 (Isoleucine--tRNA ligase): 3270 nM
inhibition (Staphylococcus aureus [7]): inactive

CC[C@H](C)CC(=O)NS(=O)(=O)CC(=O)N[C@]1(C(=O)OC)[C@@H]2CN(C)C=C(C(N)=O)[C@@H]2C[C@@H]1O
inhibition [6]: 23%
inhibition [21]: 13%
inhibition (Staphylococcus aureus [7]): inactive
inhibition [8]: 25%
